PG9 Ab binder: PG9 antibody binding by small molecule | inhibition, % at 6.7 µM | TR-FRET gp120-PG9 antibody binding | AID 624416 | hit rate 0.43% among 360,000; in the data active means inhibition above about 8.5%
TAG inh: inhibitors of triacylglycerol accumulation | AID 651582 | H9c2 cells, Nile Red lipid (TAG) fluorescence; cells loaded with 200 µM oleic acid | hit rate 0.66% among 230,000 | inhibition, % at 12.5 µM;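 active means pattern-corrected inhibition of lipid staining of at least 50% with the nuclear-stain viability signal not falling by more than 50%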;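 further: 0% = DMSO wells and 100% = triacsin C control wells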
iPSC survival up: increases survival of single human iPS cells; hiPSC single-cell survival, ATPlite luminescence; 100% = ROCK inhibitor wells, 0% = DMSO; survival enhancement, % at 20 µM; hit rate 0.044% among 360,000; in the data active means survival enhancement above about 18%;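 further: cells exposed to compounds for 16 hours before the ATP read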
Rev-erbA mod: modulates human Rev-erb alpha binding to DNA; P20393; Rev-erbα–FITC-DNA binding, fluorescence polarization, 90 min; activity, % at 10 µM; hit rate 0.79% among 370,000;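 active means activity above about 14%, limit read from the data; passing the limit was not always enough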;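 further: 0% = DMSO wells with 35 nM protein and 100% = DMSO wells with 750 nM protein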
Target sequence (P20393 whole entry, looked up): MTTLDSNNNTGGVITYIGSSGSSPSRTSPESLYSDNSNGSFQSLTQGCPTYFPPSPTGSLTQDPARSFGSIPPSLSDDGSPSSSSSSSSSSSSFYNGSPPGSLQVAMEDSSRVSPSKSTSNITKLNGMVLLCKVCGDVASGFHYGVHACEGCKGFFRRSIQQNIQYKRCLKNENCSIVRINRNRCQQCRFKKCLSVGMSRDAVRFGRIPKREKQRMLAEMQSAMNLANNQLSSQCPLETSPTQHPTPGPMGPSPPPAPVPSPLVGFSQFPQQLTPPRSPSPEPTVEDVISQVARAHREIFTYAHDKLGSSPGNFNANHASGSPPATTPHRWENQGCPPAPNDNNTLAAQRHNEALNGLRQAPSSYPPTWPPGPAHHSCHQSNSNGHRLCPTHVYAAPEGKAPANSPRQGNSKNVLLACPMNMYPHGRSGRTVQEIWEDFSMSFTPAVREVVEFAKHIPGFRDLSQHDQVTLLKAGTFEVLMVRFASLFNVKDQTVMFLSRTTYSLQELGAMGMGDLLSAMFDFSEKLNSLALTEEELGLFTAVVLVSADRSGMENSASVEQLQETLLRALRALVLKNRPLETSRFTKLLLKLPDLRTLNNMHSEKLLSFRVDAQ
beta cell repl: induces beta-cell replication in MIN6 cells; MIN6 cells proliferation, ATPlite luminescence, 48 h; cells starved in 0.2% serum; 100% = growth in 10% serum; proliferation, % at 10 µM; hit rate 0.29% among 330,000;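 active means compounds whose signal lies at least 3.5 SD above the mean of all wells on their plate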;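 further: 0% = DMSO-treated cells in low-serum medium and 100% = 10% serum control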
T cruzi repl: blocks replication of Trypanosoma cruzi; T. cruzi beta-gal in NIH3T3, luminescence, 90 h; inhibition, % (test concentration not listed); hit rate 1.4% among 300,000;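 active means mean inhibition across valid replicates above about 55%, limit read from the data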;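 further: signal also drops with host cell toxicity which is not excluded here; 0% = plate median of DMSO wells and 100% = zero luminescence signal; higher percent means less beta-gal luminescence so fewer parasites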
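Assay system: NIH/3T3 host cells with β-galactosidase reporter T. cruzi; input: 5,000 host fibroblasts per well; compound: single 50 nL compound addition per well in DMSO; timing: ≥90 h infection period, 3 h prior cell attachment; measured by: GalScreen β-gal luminescence, detergent lysis, 60 min; evaluation: percent inhibition of parasite-derived β-gal signal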
H9c2 TAG conf: triacylglycerol accumulation inhibition, confirmation. AID 651629. hit rate 71% among 990. shares compounds with TAG inh. H9c2 lipid accumulation, Nile Red fluorescence; cells loaded with 200 µM oleic acid. inhibition, % at 12.5 µM;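 active means mean inhibition across replicates of 40% or more; inactive means mean inhibition below 40%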;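 further: plate controls were DMSO only wells for no effect and Triacsin C treated wells for full effect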
An asterisk follows results filed as active. In the library only some 2.9% were active in any assay of this set; here they are far more common.

CCOC(=O)C1CCN(C(=O)COc2ccc(Br)cc2Br)CC1 was read as PG9 Ab binder 0, TAG inh 15, iPSC survival up 1, beta cell repl 0 and T cruzi repl -4.
For CCNc1nc(SC(C)C(=O)Nc2ccccc2)nc(N(C)C)n1 (stereo unspecified) the results were PG9 Ab binder 2, TAG inh 54*, iPSC survival up 0, Rev-erbA mod -4, beta cell repl -3, T cruzi repl -8 and H9c2 TAG conf 28.
Screening C#CCOCCOCCOCCNc1nc(N2CCOCC2)nc(N2CCN(C(=O)Cn3cc(CC(C)O)nn3)CC2)n1 (stereo unspecified) returned PG9 Ab binder -1, TAG inh 18, iPSC survival up 2, Rev-erbA mod -2, beta cell repl -2 and T cruzi repl -8.
COc1ccc(CC(N)c2csc(NC(=O)Nc3ccccc3C(C)C)n2)cc1 (stereo unspecified) was read as PG9 Ab binder 0, TAG inh 58*, iPSC survival up -4, Rev-erbA mod 8 and H9c2 TAG conf 42*.
For Cc1cc(NC(=O)c2ccccc2F)n(-c2nc3ccccc3[nH]2)n1 the results were PG9 Ab binder 0, TAG inh 64*, iPSC survival up -3, Rev-erbA mod 1, beta cell repl 1, T cruzi repl inconclusive and H9c2 TAG conf 57*.
For C[C@@H]1CN([C@H](C)CO)C(=O)c2c(c3ccccc3n2C)-c2ccccc2CO[C@H]1CN(C)Cc1ccc(-c2ccccc2)cc1 the results were PG9 Ab binder -1, TAG inh 84*, iPSC survival up 4, Rev-erbA mod 9 and H9c2 TAG conf 53*.
CCOC(=O)c1cc(CC)sc1NC(=O)c1cc(OC)c(OC)c(OC)c1 was read as PG9 Ab binder -1, TAG inh 66*, iPSC survival up -1, Rev-erbA mod 3, beta cell repl -1, T cruzi repl 12 and H9c2 TAG conf 37.
Screening CCOC(=O)c1sc2nc3c(cc2c1N)C(=O)CC(C)(C)C3 returned PG9 Ab binder -2, TAG inh 17, iPSC survival up 2, Rev-erbA mod 2, beta cell repl 1 and T cruzi repl -15.
Cc1occc1C(=O)NC(C)CCc1ccccc1 (stereo unspecified) was read as PG9 Ab binder 1, TAG inh 51*, iPSC survival up 2, Rev-erbA mod -9, beta cell repl -3, T cruzi repl -3 and H9c2 TAG conf 54*.
For COc1ccc2cc(C#N)c(SCC(=O)N3CCCC3)nc2c1 the results were PG9 Ab binder -3, TAG inh 11, iPSC survival up 2, Rev-erbA mod -2, beta cell repl 0 and T cruzi repl 7.
Screening O=C(CSc1ccc2nnc(-c3ccc(F)cc3)n2n1)N1CCCc2ccccc21 returned PG9 Ab binder 0, iPSC survival up -1, Rev-erbA mod 2, beta cell repl -1 and T cruzi repl 10.
`COc1ccc2nc(NC(=O)c3sc4nc(C)cc(C)c4c3N)sc2c1` gave PG9 Ab binder 0, TAG inh 26, iPSC survival up 0, Rev-erbA mod -10, beta cell repl -3 and T cruzi repl 48.
Screening CCOC(=O)C1CC(C)=C(C)CC1C(=O)O (stereo unspecified) returned PG9 Ab binder -1, iPSC survival up 0, Rev-erbA mod -3, beta cell repl -3 and T cruzi repl -3.
COc1ccc(CN(C)C[C@@H]2OCCCC[C@H](C)Oc3ccc(NC(=O)Nc4ccc(F)cc4)cc3C(=O)N([C@H](C)CO)C[C@H]2C)cc1 was read as PG9 Ab binder -1, TAG inh 63*, iPSC survival up -4, Rev-erbA mod 0 and H9c2 TAG conf 47*.
CCCCC(CC)C(=O)Nc1cc(C(=O)NCc2ccc(C)cc2)ccc1N1CCC2(CC1)CC(c1ccccc1)=NO2 (stereo unspecified) was read as PG9 Ab binder -2, TAG inh 56*, iPSC survival up -1, Rev-erbA mod -4, beta cell repl -4, T cruzi repl 28 and H9c2 TAG conf 55*.
`COC(=O)c1cc(C(=O)c2c(C)cc3ccccn23)cc([N+](=O)[O-])c1` gave PG9 Ab binder -1, iPSC survival up 1, Rev-erbA mod 3, beta cell repl 0 and T cruzi repl 18.
For COc1cc2nc(NCCCN3CCN(C)CC3)n3nc(-c4ccccc4)nc3c2cc1OC the results were PG9 Ab binder 0, TAG inh 61*, iPSC survival up -3, Rev-erbA mod 0, beta cell repl -5, T cruzi repl 62* and H9c2 TAG conf 41*.
`CCOC(=O)c1cc(-c2ccccc2)sc1NC(=O)COC(=O)c1cccc(S(N)(=O)=O)c1` gave PG9 Ab binder 1, TAG inh 78*, iPSC survival up -1, Rev-erbA mod 11, beta cell repl -4, T cruzi repl 5 and H9c2 TAG conf 68*.
For COc1cnc(SCc2ccc(Cl)cc2Cl)nc1Cl the results were PG9 Ab binder -2, iPSC survival up 0, Rev-erbA mod 1, beta cell repl -5 and T cruzi repl 4.
Screening Cc1ccc(-c2noc(CN3CCCCC3)n2)cc1 returned PG9 Ab binder -4, TAG inh 7, iPSC survival up 0, Rev-erbA mod 6, beta cell repl 0 and T cruzi repl -5.
For O=C1/C(=C/c2ccccc2)Oc2cc(OC(=O)N3CCOCC3)ccc21 the results were PG9 Ab binder 1, iPSC survival up -1, Rev-erbA mod -3, beta cell repl -3 and T cruzi repl -3.
CCOC(=O)CCn1nc(-c2ccccc2)cc1N was read as PG9 Ab binder -1, TAG inh 9, iPSC survival up 2, Rev-erbA mod -3, beta cell repl -1 and T cruzi repl 0.
For COc1ccc(NS(=O)(=O)c2cn(C)c(=O)n(C)c2=O)c(OC)c1 the results were PG9 Ab binder -4, TAG inh -5, iPSC survival up 1, Rev-erbA mod 0, beta cell repl -1 and T cruzi repl -7.
For C[C@H]1CCCCO[C@H](CN(C)CC2CCCCC2)[C@@H](C)CN([C@@H](C)CO)C(=O)c2cc(NS(=O)(=O)c3ccccc3)ccc2O1 the results were PG9 Ab binder 0, TAG inh 57*, iPSC survival up -5, Rev-erbA mod -5 and H9c2 TAG conf 58*.
